ChEMBL document CHEMBL1139934, “Synthesis and biological activity of imidazopyridine anticoccidial agents: part I” (Eur J Med Chem, 2007)

What was measured:
Eimeria tenella = assay: Anticococcidal activity against Eimeria tenella in Chick assessed as reduction in oocyte at 25 ppm relative to control; format: functional; design: scale not given: the % may be the effect or the level left
Method in brief: (§1)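 Expanded Mini-Assay Coccidiosis (ExMAC) in chickens infected with E. tenella, E. acervulina, E. mitis and E. maxima. Compound given in the feed at the stated ppm. Efficacy for each species is scored 0 to 4 from the percent oocyst reduction relative to an untreated control. Where a compound was tested more than once, all values are reported.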

[1] = molecular target: cGMP-dependent protein kinase (Eimeria tenella, UniProt Q8MMZ8); assay: Inhibition of Eimeria tenella cGMP-dependent protein kinase by Ten_K assay
Method in brief: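 Ten_K (Tenella Kinase) assay measuring inhibition of E. tenella PKG enzyme activity. Result expressed as the concentration giving 50% inhibition (IC50, nM). Where a compound was tested more than once, all values are reported.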

Eimeria acervulina = assay: Anticococcidal activity against Eimeria acervulina in Chick assessed as reduction in oocyte at 25 ppm relative to control; format: functional; design: scale not given: the % may be the effect or the level left; method in brief: as §1
Eimeria mitis = assay: Anticococcidal activity against Eimeria mitis in Chick assessed as reduction in oocyte at 25 ppm relative to control; format: functional; design: scale not given: the % may be the effect or the level left; method in brief: as §1
Eimeria maxima = assay: Anticococcidal activity against Eimeria maxima in Chick assessed as reduction in oocyte at 25 ppm relative to control; format: functional; design: scale not given: the % may be the effect or the level left; method in brief: as §1

Sequence of cGMP-dependent protein kinase (Q8MMZ8 whole entry): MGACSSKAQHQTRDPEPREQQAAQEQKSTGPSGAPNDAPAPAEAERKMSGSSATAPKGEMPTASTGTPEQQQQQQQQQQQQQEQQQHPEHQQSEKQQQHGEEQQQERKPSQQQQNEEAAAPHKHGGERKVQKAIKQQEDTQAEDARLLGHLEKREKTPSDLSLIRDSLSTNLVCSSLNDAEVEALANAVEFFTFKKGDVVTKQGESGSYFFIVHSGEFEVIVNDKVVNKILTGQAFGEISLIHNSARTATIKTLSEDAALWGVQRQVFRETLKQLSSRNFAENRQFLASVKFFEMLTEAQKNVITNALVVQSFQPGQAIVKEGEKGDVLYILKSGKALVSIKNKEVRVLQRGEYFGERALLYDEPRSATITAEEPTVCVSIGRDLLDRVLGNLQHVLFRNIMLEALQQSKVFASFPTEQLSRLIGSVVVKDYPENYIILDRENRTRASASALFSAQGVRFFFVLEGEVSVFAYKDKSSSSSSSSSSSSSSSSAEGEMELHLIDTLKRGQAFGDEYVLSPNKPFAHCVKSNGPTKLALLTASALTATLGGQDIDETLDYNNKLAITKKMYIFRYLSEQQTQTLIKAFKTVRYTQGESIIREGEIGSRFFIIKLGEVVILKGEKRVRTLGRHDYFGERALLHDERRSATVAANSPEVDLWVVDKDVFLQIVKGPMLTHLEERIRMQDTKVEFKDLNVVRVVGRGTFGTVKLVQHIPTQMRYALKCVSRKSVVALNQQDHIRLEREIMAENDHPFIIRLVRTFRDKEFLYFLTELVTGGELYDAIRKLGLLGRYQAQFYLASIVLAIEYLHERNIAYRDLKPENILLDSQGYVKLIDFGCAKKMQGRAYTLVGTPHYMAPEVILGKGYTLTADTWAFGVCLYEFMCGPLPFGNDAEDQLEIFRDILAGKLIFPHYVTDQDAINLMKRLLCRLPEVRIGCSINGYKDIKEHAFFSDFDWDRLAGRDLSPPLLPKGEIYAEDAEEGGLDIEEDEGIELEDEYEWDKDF

| IC50 [1] | SMILES | Activity (Eimeria tenella) | Activity (Eimeria acervulina) | Activity (Eimeria mitis) | Activity (Eimeria maxima) |
| --- | --- | --- | --- | --- | --- |
| 0.087 nM | CN(C)Cc1ccn2c(-c3ccnc(NCc4ccccc4F)n3)c(-c3ccc(F)cc3)nc2c1 | 80% | <50% | 80% | 80% |
| 0.18 nM | CN(C)Cc1ccn2c(-c3ccnc(NCc4cccc(Cl)c4)n3)c(-c3ccc(F)cc3)nc2c1 | <50% | <50% | <50% | 80% |
| 0.15 nM | CN(C)Cc1ccn2c(-c3ccnc(NCc4ccc(F)cc4F)n3)c(-c3ccc(F)cc3)nc2c1 | <50% | <50% | <50% | 80% |
| 0.25 nM | COCCCNc1nccc(-c2c(-c3ccc(F)cc3)nc3cc(CN(C)C)ccn23)n1 | 80% | 80% | <50% | 50% |
| 5.8 nM | CN(C)Cc1ccn2c(-c3nc(N)ncc3Br)c(-c3ccc(F)cc3)nc2c1 | 50% | <50% | <50% | 50% |
| 0.16 nM | CN(C)Cc1ccn2c(-c3ccnc(N)n3)c(-c3ccc(F)c(Br)c3)nc2c1 | 80% | 80% | <50% | 80% |
| 0.25 nM | CN(C)Cc1ccn2c(-c3ccnc(NS(=O)(=O)c4ccccc4)n3)c(-c3ccc(F)cc3)nc2c1 | <50% | <50% | <50% | <50% |
| 0.083 nM | Cc1cccc(CNc2nccc(-c3c(-c4ccc(F)cc4)nc4cc(CN(C)C)ccn34)n2)c1 | 80% | <50% | <50% | <50% |
| 1.6 nM | CN(C)Cc1ccn2c(-c3nc(N)ncc3C#N)c(-c3ccc(F)cc3)nc2c1 | <50% | <50% | <50% | <50% |
| 0.121 nM | Cc1ccc(CNc2nccc(-c3c(-c4ccc(F)cc4)nc4cc(CN(C)C)ccn34)n2)cc1 | <50% | 50% | <50% | 80% |
| 0.026 nM | CN(C)Cc1ccn2c(-c3ccnc(NCc4cc(F)ccc4F)n3)c(-c3ccc(F)cc3)nc2c1 | <50% | <50% | <50% | 80% |
| 0.24 nM | CN(C)Cc1ccn2c(-c3ccnc(NCc4ccc(Cl)cc4)n3)c(-c3ccc(F)cc3)nc2c1 | <50% | <50% | <50% | <50% |
| 0.12 nM | CN(C)Cc1ccn2c(-c3ccnc(NCc4cccc(F)c4F)n3)c(-c3ccc(F)cc3)nc2c1 | <50% | <50% | <50% | <50% |
| 0.13 nM | CCCCCCNc1nccc(-c2c(-c3ccc(F)cc3)nc3cc(CN(C)C)ccn23)n1 | 80% | <50% | <50% | <50% |
| 0.08 nM | Cc1ccccc1CNc1nccc(-c2c(-c3ccc(F)cc3)nc3cc(CN(C)C)ccn23)n1 | <50% | <50% | <50% | 50% |
| 0.06 nM | CN(C)Cc1ccn2c(-c3ccnc(NCc4ccc(F)c(F)c4)n3)c(-c3ccc(F)cc3)nc2c1 | <50% | <50% | <50% | <50% |
| 0.1 nM | CCCCCNc1nccc(-c2c(-c3ccc(F)cc3)nc3cc(CN(C)C)ccn23)n1 | <50% | 80% | 50% | 80% |
| 0.056 nM | CN(C)Cc1ccn2c(-c3ccnc(NCc4ccccc4Cl)n3)c(-c3ccc(F)cc3)nc2c1 | 50% | <50% | <50% | 80% |
